bCat nuc transl: beta-catenin nuclear translocation modulation. HeLa beta-catenin nuclear translocation, immunofluorescence imaging. nuclear translocation activity, % at 5 µM. 0.3% of 190,000 active. AID 1665;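 active means nuclear translocation activity above 50% at 5 µM, with a well cell count of 50 or more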;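 further: per-cell ratio of nuclear to cytoplasmic median beta-catenin stain intensity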
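Test system: HeLa cells, endogenous beta-catenin; Compound: single 5 µM dose plus 0.02–20 µM confirmation series; Times: compound exposure 24 h at 37°C; Signal: fluorescence imaging of beta-catenin antibody stain plus DAPI; Read-out: % activation, nuclear-to-cytoplasmic median beta-catenin signal ratio per cell.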
PGE2 EP2 inh: inhibitors of human EP2 prostaglandin E2 receptor. C6 glioma cells expressing human EP2, cAMP TR-FRET; cells stimulated with saturating PGE2. inhibition, % at 25 µM. 0.52% of 260,000 active;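 active means percent inhibition above 40 after rounding to a whole number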;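 further: rat C6 glioma host cells with rolipram phosphodiesterase inhibitor present; the protocol text gives 20 µM as final concentration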
Target sequence (P43116 whole entry, looked up): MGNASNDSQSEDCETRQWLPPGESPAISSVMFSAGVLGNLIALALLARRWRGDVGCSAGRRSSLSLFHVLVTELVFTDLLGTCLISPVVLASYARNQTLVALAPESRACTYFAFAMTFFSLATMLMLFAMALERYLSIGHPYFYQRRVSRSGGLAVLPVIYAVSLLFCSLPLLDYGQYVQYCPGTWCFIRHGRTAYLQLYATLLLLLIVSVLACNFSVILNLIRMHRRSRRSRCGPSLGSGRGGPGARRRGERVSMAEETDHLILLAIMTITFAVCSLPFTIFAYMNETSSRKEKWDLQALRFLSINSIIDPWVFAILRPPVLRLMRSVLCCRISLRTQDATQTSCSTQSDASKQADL
HMGR II inh: blocks class II HMG-CoA reductase of Enterococcus faecalis; purified E. faecalis HMGR, NADPH absorbance 340 nm kinetic; inhibition, % at 10 µM; 0.41% of 190,000 active; AID 1066;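 active means inhibition above a set limit, the median over all tested compounds plus 3 SD, cut at about 9.5% in these data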;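 further: enzyme runs in reverse so mevalonate oxidation gives rising NADPH absorbance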
Tb hexokinase: blocks Trypanosoma brucei hexokinase 1 activity. recombinant TbHK1, G6PDH-coupled NADH A340. inhibition, % at 10 µM. 0.11% of 220,000 active. AID 1430;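 active means inhibition of 50% or more in the single-dose primary screen; inactive means inhibition below 50%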
MT stabilizer: microtubule stabilizers in HeLa cells; 0.83% of 200,000 active; % tubulin-high responders, % at 10 µM; AID 2205; HeLa tubulin immunostaining HCS, 24 h; share of cells brighter than vehicle mean+2SD;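 active means plate Z-score above 3 for both tubulin-high and condensed-nucleus cell shares, with cell loss under 80%, at 10 µM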;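 further: anti alpha tubulin signal scored within the nucleus-defined area of each cell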
EP2 modulator: EP2 receptor (human) modulation; EP2-expressing cells, cAMP HTRF FRET, PGE2 co-stimulation; induction, % at 25 µM; 0.83% of 260,000 active; AID 940;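 active means compounds whose cAMP rise, as percent of the full-agonist control response, exceeds 60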;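 further: rat C6 glioma line stably carrying human EP2 under a CMV promoter; the protocol text gives 20 µM as final concentration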
Hits are given with their value; ! = a repeat was not active. A selection: hits, their analogues and other compounds. The true share with any hit is near 2.4%.

O=C(c1cccc(F)c1)N1CCCN(C(=O)c2cccc(F)c2)CC1 was read as bCat nuc transl inactive, PGE2 EP2 inh inactive, HMGR II inh inactive, Tb hexokinase inactive, MT stabilizer inactive and EP2 modulator inactive.
Screening CCOC(=O)Cc1csc(NC(=O)COc2cccc(C)c2)n1 returned bCat nuc transl inactive, PGE2 EP2 inh inactive, HMGR II inh 18.0, Tb hexokinase inactive, MT stabilizer inactive and EP2 modulator inactive.
Screening COc1cccc2c(=S)c(CCC(C)=O)c(C)[nH]c12 returned bCat nuc transl inactive, PGE2 EP2 inh inactive, HMGR II inh inactive, Tb hexokinase inactive, MT stabilizer inactive and EP2 modulator 63.
CC(=O)O[C@H]1CC[C@@]2(C)C(=CC[C@@H]3[C@H]4CC[C@@H](c5cc(C(F)(F)F)n(C(C)=O)n5)[C@]4(C)CC[C@H]32)C1 was read as PGE2 EP2 inh 42 and EP2 modulator inactive.
`Cc1ccc(-c2nc3sc(C(N)=O)c(N)c3c3c2CCCC3)cc1` gave bCat nuc transl inactive, PGE2 EP2 inh inactive, HMGR II inh inactive, Tb hexokinase inactive, MT stabilizer inactive and EP2 modulator inactive.
For O=C(CCn1cnc2ccccc21)N1CCc2c(nc(N3CCOCC3)[nH]c2=O)C1 the results were EP2 modulator inactive.
CCOC(=O)CNC(=O)CSc1nc2ccc(OCC)cc2cc1C was read as PGE2 EP2 inh inactive and EP2 modulator inactive.
O=C(NC(=S)Nc1cccc(Cl)c1N1CCCCC1)c1ccco1 was read as bCat nuc transl inactive, PGE2 EP2 inh inactive, HMGR II inh inactive, Tb hexokinase inactive, MT stabilizer 39.3 and EP2 modulator inactive.
For Oc1cc(-c2ccccc2)c2ccccc2c1 the results were bCat nuc transl inactive, PGE2 EP2 inh inactive, HMGR II inh inactive, Tb hexokinase inactive, MT stabilizer inactive and EP2 modulator 61.
`N=C(N)SCCc1ccccn1` gave PGE2 EP2 inh 43.8! and EP2 modulator inactive.
For Cn1c(=O)sc2cc(S(=O)(=O)NC3(CN4CCCC4)CCCCC3)ccc21 the results were PGE2 EP2 inh inactive and EP2 modulator inactive.
Cc1ccc2nc(NCc3ccccc3)[nH]c2c1 was read as bCat nuc transl inactive, PGE2 EP2 inh inactive, HMGR II inh inactive, Tb hexokinase inactive, MT stabilizer 21.7 and EP2 modulator inactive.
`Cc1cc(Cc2cc(Cc3cc(C)cc(C(C)(C)C)c3O)c(C)cc2C)c(O)c(C(C)(C)C)c1` gave PGE2 EP2 inh 52 and EP2 modulator inactive.
`O=C1c2ccccc2C(=O)c2c(Nc3ccc4c5c(cccc35)C(=O)c3ccccc3-4)cccc21` gave PGE2 EP2 inh 43 and EP2 modulator inactive.
`CCOC(=O)c1c(NC(=O)c2ccccc2N(C)S(=O)(=O)c2ccccc2)sc2c1CCCC2` gave bCat nuc transl 60, PGE2 EP2 inh inactive, HMGR II inh inactive, Tb hexokinase inactive, MT stabilizer 13 and EP2 modulator inactive.
CCOc1ccc(S(=O)(=O)N(CC)CC)cc1N was read as bCat nuc transl inactive, PGE2 EP2 inh inactive, HMGR II inh inactive, Tb hexokinase inactive, MT stabilizer inactive and EP2 modulator inactive.
For CCC(=O)N(CC)Cc1cc2cc(OC)ccc2[nH]c1=O the results were PGE2 EP2 inh inactive and EP2 modulator inactive.
`COc1ccc(S(=O)(=O)Nc2cc(Cl)ccc2OC)cc1` gave bCat nuc transl inactive, PGE2 EP2 inh inactive, HMGR II inh inactive, Tb hexokinase inactive, MT stabilizer 23.7 and EP2 modulator inactive.
For OCCCNC1CCN(Cc2ccccc2)CC1 the results were PGE2 EP2 inh inactive and EP2 modulator inactive.
Screening Oc1cccc(C2c3[nH]c4ccccc4c3CCN2Cc2ccc3c(c2)CCO3)c1 (stereo not given) returned bCat nuc transl inactive, PGE2 EP2 inh inactive, HMGR II inh inactive, Tb hexokinase inactive, MT stabilizer 8.2 and EP2 modulator inactive.
COc1ccc(C(=O)Nc2ccc3[nH]c(-c4cccc(OC)c4)cc(=O)c3c2)cc1 was read as bCat nuc transl 56, PGE2 EP2 inh inactive, HMGR II inh inactive, Tb hexokinase inactive, MT stabilizer 32 and EP2 modulator inactive.
Screening O=c1[nH]c2ccc(Br)cc2c(-c2ccccc2)c1CN1CCOCC1 returned bCat nuc transl inactive, PGE2 EP2 inh inactive, HMGR II inh inactive, Tb hexokinase inactive, MT stabilizer inactive and EP2 modulator inactive.
Cc1ccc(C(=O)Oc2ccc(Br)cc2)cc1S(=O)(=O)N1CCOCC1 was read as PGE2 EP2 inh inactive and EP2 modulator inactive.
`CCC(C)(C)n1nnnc1C(c1ccc(N(C)C)cc1)N1CCN(c2ccccc2OC)CC1` (stereo not given) gave PGE2 EP2 inh inactive and EP2 modulator inactive.
`COc1ccc(N/C=C/C(=O)c2sc(-c3ccccc3)nc2C)cc1` gave PGE2 EP2 inh inactive, HMGR II inh inactive, Tb hexokinase inactive, MT stabilizer 52 and EP2 modulator inactive.
NC(=O)c1cn(-c2ccccc2)nc1-c1cc2ccccc2oc1=O was read as bCat nuc transl inactive, PGE2 EP2 inh inactive, HMGR II inh inactive, Tb hexokinase inactive, MT stabilizer inactive and EP2 modulator 98.2.
For O=C(c1c(Cl)nc2sccn12)N1CCN(c2cccc(Cl)c2)CC1 the results were bCat nuc transl 112.0, PGE2 EP2 inh inactive, HMGR II inh inactive, Tb hexokinase inactive, MT stabilizer 19.0 and EP2 modulator inactive.
Screening CC(=O)N1c2ccc(Cl)cc2C2C=CCC2C1c1cccc2ccccc12 (stereo not given) returned bCat nuc transl 82, PGE2 EP2 inh inactive, HMGR II inh inactive, Tb hexokinase inactive, MT stabilizer 12 and EP2 modulator inactive.
Screening CC(SCCc1ccccn1)C(=O)O (stereo not given) returned bCat nuc transl inactive, PGE2 EP2 inh inactive, HMGR II inh inactive, Tb hexokinase inactive, MT stabilizer inactive and EP2 modulator inactive.
For COc1ccc(COc2cc(-c3cccc(OC)c3)nc3ccc(NC(=O)c4ccc(N(C)C)cc4)cc23)cc1 the results were PGE2 EP2 inh inactive, HMGR II inh inactive, Tb hexokinase inactive, MT stabilizer 20 and EP2 modulator inactive.
`CS(=O)(=O)N1CCC(C(=O)N2CCc3ccccc3C2)CC1` gave bCat nuc transl inactive, PGE2 EP2 inh inactive, HMGR II inh inactive, Tb hexokinase inactive, MT stabilizer inactive and EP2 modulator inactive.
`Cc1ccc(NC(=O)c2ccccc2[N+](=O)[O-])nc1` gave bCat nuc transl inactive, PGE2 EP2 inh inactive, HMGR II inh inactive, Tb hexokinase inactive, MT stabilizer inactive and EP2 modulator inactive.
Cc1ccc(-n2nnc3ccccc3c2=O)cc1C was read as bCat nuc transl inactive, PGE2 EP2 inh inactive, HMGR II inh inactive, Tb hexokinase inactive, MT stabilizer inactive and EP2 modulator inactive.
Screening CC(C)(C)c1ncc(C(=O)NCc2nc(-c3ccccc3)no2)cn1 returned PGE2 EP2 inh inactive and EP2 modulator inactive.
`COc1ccc(C(=O)c2no[n+]([O-])c2C(=O)c2ccc(OC)cc2)cc1` gave bCat nuc transl inactive, PGE2 EP2 inh 65, HMGR II inh inactive, Tb hexokinase inactive, MT stabilizer inactive and EP2 modulator inactive.

Screening results deposited in PubChem BioAssay by several laboratories.
